Data reported in ChEMBL document CHEMBL2429803, “Animal toxicity of hairpin pyrrole-imidazole polyamides varies with the turn unit” (J Med Chem, 2013).

What was measured:
[1] = system: Mus musculus; assay: Acute toxicity in C57BL/6J mouse assessed as moderate atypical tubular regeneration in kidney at 3 mg/kg, sc after 9 days; type: organism-based; parameters: dose 3 mg/kg, route subcutaneous; conditions: in vivo, 216 h
How it was run: (§1)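 Male C57BL/6J mice, 8 weeks old, received a single sc dose (1, 3 or 10 mg/kg in 25% DMSO/saline, n = 4 per group) and were sacrificed after 9 days. Two representative animals per group were fixed in 10% formalin. Cecum, duodenum, heart, ileum, kidney, liver, lung, pancreas, spleen and stomach were examined blind by a veterinary pathologist and lesions graded mild, moderate or severe.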

[2] = system: Mus musculus; assay: Toxicity in C57BL/6J mouse assessed as morbidity at 1 mg/kg, sc administered every 3 days for a cycle of 3 injections; type: organism-based; parameters: dose 1 mg/kg, route subcutaneous; conditions: in vivo, 72 h
How it was run: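 Male C57BL/6J mice, 3 per group, given 1 mg/kg sc every 3 days. Weight recorded on injection days. Watched for signs of duress. Humane end point was visible duress or weight loss over 15% of starting body weight.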

[3] = system: Mus musculus; assay: Toxicity in C57BL/6J mouse assessed as epithelial necrosis and apoptosis in kidney at 1 mg/kg, sc administered every 3 days for a cycle of 3 injections measured 2 days post last injection; type: organism-based; parameters: dose 1 mg/kg, route subcutaneous; conditions: in vivo, 48 h
How it was run: (§2)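 Male C57BL/6J mice, 8 weeks old, given 1 mg/kg sc every 3 days for three injections and sacrificed 2 days after the last one. Two mice per group fixed in 10% formalin. A veterinary pathologist, blinded, examined cecum, duodenum, heart, ileum, kidney, liver, lung, pancreas, spleen and stomach. Lesions graded mild, moderate or severe.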

[4] = system: Mus musculus; assay: Acute toxicity in C57BL/6J mouse assessed as diffuse hepatocellular necrosis and apoptosis at 10 mg/kg, sc after 9 days; type: organism-based; parameters: dose 10 mg/kg, route subcutaneous; conditions: in vivo, 216 h; how it was run: as §1
[5] = system: Mus musculus; assay: Acute toxicity in C57BL/6J mouse assessed as lesions in pancreas at 1 to 10 mg/kg, sc after 9 days; type: organism-based; parameters: dose 1-10 mg/kg, route subcutaneous; conditions: in vivo, 216 h; how it was run: as §1
[6] = system: Mus musculus; assay: Acute toxicity in C57BL/6J mouse assessed as lesions in GI tract at 1 to 10 mg/kg, sc after 9 days; type: organism-based, Gastrointestinal tract; parameters: dose 1-10 mg/kg, route subcutaneous; conditions: in vivo, 216 h; how it was run: as §1
[7] = system: Mus musculus; assay: Acute toxicity in C57BL/6J mouse assessed as weight loss at 10 mg/kg, sc after 9 days; type: organism-based; parameters: dose 10 mg/kg, route subcutaneous; conditions: in vivo, 216 h
How it was run: (§3)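 Male C57BL/6J mice, 8 weeks old, were acclimated 3 days and then given a single sc injection of 1, 3 or 10 mg/kg in 25% DMSO/saline vehicle (up to 200 μL), n = 4 per group. Weight, behaviour and appearance were monitored daily for 9 days before sacrifice. The humane end point was visible duress or weight loss over 15% of the original.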

[8] = system: Mus musculus; assay: Acute toxicity in C57BL/6J mouse assessed as lesions in stomach at 1 to 10 mg/kg, sc after 9 days; type: organism-based; parameters: dose 1-10 mg/kg, route subcutaneous; conditions: in vivo, 216 h; how it was run: as §1
[9] = system: Mus musculus; assay: Acute toxicity in C57BL/6J mouse assessed as acute morbidity at 10 mg/kg, sc after 9 days; type: organism-based; parameters: dose 10 mg/kg, route subcutaneous; conditions: in vivo, 216 h; how it was run: as §3
[10] = system: Mus musculus; assay: Toxicity in C57BL/6J mouse assessed as mild multifocal hepatocellular necrosis and apoptosis in liver at 1 mg/kg, sc administered every 3 days for a cycle of 3 injections measured 2 days post last injection; type: organism-based; parameters: dose 1 mg/kg, route subcutaneous; conditions: in vivo, 48 h; how it was run: as §2
[11] = system: Mus musculus; assay: Toxicity in C57BL/6J mouse assessed as karyomegaly in kidney at 1 mg/kg, sc administered every 3 days for a cycle of 3 injections measured 2 days post last injection; type: organism-based; parameters: dose 1 mg/kg, route subcutaneous; conditions: in vivo, 48 h; how it was run: as §2
[12] = Metabolic stability in human liver microsomes after 1 hr by LC/MS/MS analysis in presence of NADPH; type: ADME, Microsome; conditions: read-out: Stability
How it was run: (§4)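 Compound incubated at 37 °C for 60 min with 1 mg/mL human or mouse liver microsomes in 100 mM KH2PO4, 3 mM MgCl2, pH 7.4, with 2 mM NADPH or without it. Stopped with ice-cold methanol, then precipitate removed. Analyzed by LC/MS/MS as % remaining versus time zero. Duplicates.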

[13] = Metabolic stability in human liver microsomes after 1 hr by LC/MS/MS analysis; type: ADME, Microsome; conditions: read-out: Stability; how it was run: as §4
[14] = system: Mus musculus; assay: Acute toxicity in C57BL/6J mouse assessed as tubular epithelial necrosis and apoptosis in kidney at 3 mg/kg, sc after 9 days; type: organism-based; parameters: dose 3 mg/kg, route subcutaneous; conditions: in vivo, 216 h; how it was run: as §1
[15] = system: Mus musculus; assay: Toxicity in C57BL/6J mouse assessed as weight loss at 1 mg/kg, sc administered every 3 days for a cycle of 3 injections; type: organism-based; parameters: dose 1 mg/kg, route subcutaneous; conditions: in vivo, 72 h
How it was run: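 8-week-old male C57BL/6J mice, acclimated 3 days, groups of three, dosed sc in 25% DMSO/saline vehicle once every 3 days, sacrificed 2 days after the last injection. Body weight recorded on injection days and at end point; humane end point set at visible duress or >15% loss of original body weight.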

[16] = Metabolic stability in mouse liver microsomes after 1 hr by LC/MS/MS analysis in presence of NADPH; type: ADME, Microsome; conditions: read-out: Stability; how it was run: as §4
[17] = system: Mus musculus; assay: Acute toxicity in C57BL/6J mouse assessed as mild lymphoid apoptosis in white pulp of spleen at 10 mg/kg, sc after 9 days; type: organism-based; parameters: dose 10 mg/kg, route subcutaneous; conditions: in vivo, 216 h; how it was run: as §1
[18] = system: Mus musculus; assay: Acute toxicity in C57BL/6J mouse assessed as lesions in heart at 1 to 10 mg/kg, sc after 9 days; type: organism-based; parameters: dose 1-10 mg/kg, route subcutaneous; conditions: in vivo, 216 h; how it was run: as §1
[19] = system: Mus musculus; assay: Toxicity in C57BL/6J mouse assessed as mild tubular attenuation in kidney at 1 mg/kg, sc administered every 3 days for a cycle of 3 injections measured 2 days post last injection; type: organism-based; parameters: dose 1 mg/kg, route subcutaneous; conditions: in vivo, 48 h; how it was run: as §2
[20] = system: Mus musculus; assay: Acute toxicity in C57BL/6J mouse assessed as diffuse hepatocellular necrosis and apoptosis at 10 mg/kg, sc after 9 days; conditions: in vivo, 216 h
[21] = Metabolic stability in mouse liver microsomes after 1 hr by LC/MS/MS analysis; type: ADME, Microsome; conditions: read-out: Stability; how it was run: as §4
[22] = system: Mus musculus; assay: Acute toxicity in C57BL/6J mouse assessed as lesions in lungs at 1 to 10 mg/kg, sc after 9 days; type: organism-based; parameters: dose 1-10 mg/kg, route subcutaneous; conditions: in vivo, 216 h; how it was run: as §1

CN(CCCNC(=O)c1cccc(C(=O)O)c1)CCCNC(=O)c1cc(NC(=O)c2cc(NC(=O)c3cc(NC(=O)c4nc(NC(=O)C[C@@H](N)CNC(=O)c5cc(NC(=O)c6cc(NC(=O)c7cc(NC(=O)c8nccn8C)cn7C)cn6C)cn5C)cn4C)cn3C)cn2C)cn1C
Activity [1]: Toxic
Activity [2]: Non-toxic
Activity [3]: Toxic
Activity [4]: Toxic
Activity [5]: Non-toxic
Activity [6]: Non-toxic
Activity [7]: Toxic
Activity [8]: Non-toxic
Activity [9]: Toxic
Activity [10]: Toxic
Activity [11]: Toxic
remaining at 1 h [12]: > 90%
remaining at 1 h [13]: > 90%
Activity [14]: Toxic
Activity [15]: Non-toxic
remaining at 1 h [16]: > 90%
Activity [17]: Toxic
Activity [18]: Non-toxic
Activity [19]: Toxic
Activity [20]: Toxic
remaining at 1 h [21]: > 90%
Activity [22]: Non-toxic
